Experimental data from different studies.
Each line is one published result; the experiments were not run side by side.
Observed: cell growth or viability

The IC50 of `COc1cccc2c1C(=O)c1c(O)c3c(c(O)c1C2=O)C[C@@](O)(C(=O)CO)C[C@@H]3O[C@H]1C[C@H](N)[C@H](O)[C@H](C)O1` is reported as 0.7 µg/mL (SK-MEL; neutral red; 48 h).
`CNc1ncc2cc(-c3ccc(-c4cccc(C)n4)cc3Cl)c(=O)n(C[C@H]3OC[C@H](N)CO3)c2n1` gave an IC50 of 20300 nM (BXPC-3; MTT; 24 h).
`CC[C@]1(O)C[C@H]2CN(CCc3c([nH]c4ccccc34)[C@@](C(=O)OC)(c3cc4c(cc3OC)N(C=O)[C@H]3[C@@](O)(C(=O)OC)[C@H](OC(C)=O)[C@]5(CC)C=CCN6CC[C@]43[C@@H]65)C2)C1` gave an IC50 of 2 nM (BXPC-3; fluorescence; 72 h).
With `C=C(C)C(=O)Nc1ccc(-c2c(-c3ccc(Oc4nccc(C)n4)c(F)c3)c3c(N)ncnc3n2C)cc1` the IC50 was 9.96 nM (MFE-296; ATP luminescence; 96 h).
`CN(C)CCCN1c2ccccc2Sc2ccc(Cl)cc21` gave an IC50 of 26000 nM (human Hepatocyte).
`Cc1nc(NC(=O)N2CCC[C@H]2C(N)=O)sc1-c1ccnc(C(C)(C)C(F)(F)F)c1` gave an IC50 of 154 nM (SW48; ATP luminescence; 96 h).
`CCn1c(=O)c(-c2ccc(-c3cncs3)cc2Cl)cc2cnc(Nc3ccc(N4CCN(C)CC4)cc3)nc21` has an IC50 of 3030 nM (BXPC-3; MTT; 24 h).
`CN(C(=O)COC(=O)/C=C/c1cccc([N+](=O)[O-])c1)C1CCS(=O)(=O)C1` (centres unmarked) has an IC50 of 1600 nM (DLD-1; ATP luminescence; 48 h).
`COc1cc(Nc2nccc(-c3cnn4nc(OC)ccc34)n2)cc(C(F)(F)F)c1` gave an IC50 of 470 nM (NCI-H838; ATP luminescence).
With `Nc1ccn([C@@H]2O[C@H](CO)[C@@H](O)C2(F)F)c(=O)n1` the IC50 was 28 nM (BXPC-3; MTT).
With `C[C@H]1[C@H](C)CC[C@]2(C(=O)O)CC[C@]3(C)C(=CC[C@@H]4[C@@]5(C)CC[C@H](O)C(C)(C)[C@@H]5CC[C@]43C)[C@H]12` the IC50 was 13000 nM (DLD-1; 48 h).
With `CC(C)C[C@H](NC(=O)[C@H](Cc1ccccc1)NC(=O)c1cnccn1)B(O)O` the IC50 was 68 nM (BEN; ATP luminescence).
`Cc1nc(-c2cn3c(n2)-c2ccc(-c4cnn(C(C)(C)C(N)=O)c4)cc2OCC3)n(C(C)C)n1` gave an IC50 of 21.5 nM (SW48; ATP luminescence; 96 h).
`CN(C)C/C=C/C(=O)Nc1cc2c(Nc3ccc(F)c(Cl)c3)ncnc2cc1O[C@H]1CCOC1` has an IC50 of 4300 nM (SW620/AD300; MTT; 72 h).
